Measured values gathered from unrelated publications.
Target: Bone morphogenetic protein receptor type-2 (BMPR2, Homo sapiens, UniProt Q13873)
Residues used in one study (Q13873 27-1038): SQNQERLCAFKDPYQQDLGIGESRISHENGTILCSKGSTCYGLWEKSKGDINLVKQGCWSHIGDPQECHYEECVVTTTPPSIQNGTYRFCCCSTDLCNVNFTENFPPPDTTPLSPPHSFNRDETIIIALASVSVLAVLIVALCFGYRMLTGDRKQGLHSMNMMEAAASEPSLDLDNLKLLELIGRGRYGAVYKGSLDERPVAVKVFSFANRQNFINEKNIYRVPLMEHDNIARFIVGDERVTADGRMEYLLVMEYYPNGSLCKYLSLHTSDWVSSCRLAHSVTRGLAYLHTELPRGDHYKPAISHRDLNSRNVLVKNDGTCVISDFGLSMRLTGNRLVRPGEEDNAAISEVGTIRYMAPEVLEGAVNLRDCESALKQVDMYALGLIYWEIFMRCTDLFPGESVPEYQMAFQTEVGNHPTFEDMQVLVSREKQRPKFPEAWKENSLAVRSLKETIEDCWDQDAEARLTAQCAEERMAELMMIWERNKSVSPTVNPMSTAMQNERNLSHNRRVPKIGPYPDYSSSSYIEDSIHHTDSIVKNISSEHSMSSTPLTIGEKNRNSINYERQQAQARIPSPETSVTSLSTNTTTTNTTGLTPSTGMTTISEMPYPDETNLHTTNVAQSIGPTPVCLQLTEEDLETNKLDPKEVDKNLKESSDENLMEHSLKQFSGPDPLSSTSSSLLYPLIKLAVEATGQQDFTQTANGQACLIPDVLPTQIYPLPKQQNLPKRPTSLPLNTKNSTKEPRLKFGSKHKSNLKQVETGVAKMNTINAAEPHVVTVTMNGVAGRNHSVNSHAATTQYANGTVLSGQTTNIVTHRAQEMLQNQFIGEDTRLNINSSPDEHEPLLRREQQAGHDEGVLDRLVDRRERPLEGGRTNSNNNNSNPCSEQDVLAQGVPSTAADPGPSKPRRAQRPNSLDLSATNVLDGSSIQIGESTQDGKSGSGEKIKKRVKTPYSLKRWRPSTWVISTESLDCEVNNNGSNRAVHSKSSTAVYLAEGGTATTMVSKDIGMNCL

| SMILES | effect on | action | method | concentration | quantity | value |
| --- | --- | --- | --- | --- | --- | --- |
| Cc1ccc(NC(=O)c2ccnc(C(F)(F)F)c2)cc1-c1cc(OCCO)nc(N2CCOCC2)c1 | binding | – | – | 1 µM | remaining binding | 100% |
| CCCCC(=O)Nc1ccc(-c2ccc3ncn(CCC)c(=O)c3c2)cn1 | binding | – | competition with immobilised ligand | 0.5 µM | remaining binding | 100% |
| COc1ccc2oc(-c3ccc4nc(N)oc4c3)c/c(=N\c3ccccc3NC(=O)CCN)c2c1 | binding | – | – | 1 µM | remaining binding | 104% |
| C[C@H]1CC[C@H](n2c3cnccc3c3cnc(Nc4ccc5c(n4)CCN(C(=O)CO)C5)nc32)CC1 | binding | – | – | 1 µM | remaining binding | 100% |
| CC#CC(=O)N1CCC[C@H]1c1nc(-c2ccc(C(=O)Nc3ccccn3)cc2)c2c(N)nccn12 | enzyme activity | inhibitor | – | 1 µM | inhibition | 0% |
| N#Cc1ccc(NC(=O)Nc2ccccc2)cc1 | cell-free assay | – | competition with immobilised ligand | 25 µM | remaining binding | 95% |
| C=CC(=O)N1CCC[C@@H](n2nc(-c3ccc(Oc4ccccc4)cc3)c3c(N)ncnc32)C1 | enzyme activity | inhibitor | – | 1 µM | inhibition | 19% |
| C1=C/COCc2cc(ccc2OCCN2CCCC2)Nc2nccc(n2)-c2cccc(c2)COC/1 | binding | – | – | 0.1 µM | remaining binding | 80% |
